Experimental data taken from ChEMBL document CHEMBL2062460, “Disubstituted thiourea derivatives and their activity on CNS: synthesis and biological evaluation” (Eur J Med Chem, 2012).
Converted amounts (≈) assume the structure as drawn. The source made the active and inactive calls. The rule behind the calls is not given here.

Legend:
Bacillus subtilis [1] = assay: Antibacterial activity against Bacillus subtilis ATCC 6633 at 400 ug/disc after 18 hrs by disc diffusion method; type: functional; settings: ATCC 6633, 18 h, read-out: DIZ
Method in brief: (§1)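 Disc diffusion per CLSI on Mueller–Hinton II agar; 9 mm paper discs loaded from methanol or DMSO solutions to 400 µg per disc, dried; growth inhibition zone diameter read after 18 h at 35 °C.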

[2] = test system: Staphylococcus epidermidis; assay: Antibacterial activity against Staphylococcus epidermidis ATCC 12228 at 400 ug/disc after 18 hrs by disc diffusion method; type: functional; method in brief: as §1
Micrococcus luteus [3] = assay: Antibacterial activity against Micrococcus luteus ATCC 9341 at 400 ug/disc after 18 hrs by disc diffusion method; type: functional; method in brief: as §1
Proteus vulgaris = assay: Antibacterial activity against Proteus vulgaris NCTC 4635 at 400 ug/disc after 18 hrs by disc diffusion method; type: functional, organism-based; method in brief: as §1
Bacillus cereus [4] = assay: Antibacterial activity against Bacillus cereus ATCC 11778 at 400 ug/disc after 18 hrs by disc diffusion method; type: functional; method in brief: as §1
Staphylococcus aureus [5] = assay: Antibacterial activity against Staphylococcus aureus ATCC 6538 at 400 ug/disc after 18 hrs by disc diffusion method; type: functional; method in brief: as §1
Staphylococcus aureus [6] = assay: Antibacterial activity against Staphylococcus aureus ATCC 29213 at 400 ug/disc after 18 hrs by disc diffusion method; type: functional; method in brief: as §1
Enterococcus hirae [7] = assay: Antibacterial activity against Enterococcus hirae ATCC 10541 at 400 ug/disc after 18 hrs by disc diffusion method; type: functional; method in brief: as §1
[8] = test system: Human immunodeficiency virus 1; assay: Antiviral activity against HIV1 infected in human MT4 cells assessed as virus-induced cytopathogenicity after 4 days by MTT assay; type: functional, organism-based; settings: Human immunodeficiency virus 1, MT4, 96 h
Candida albicans [9] = assay: Antifungal activity against Candida albicans ATCC 90028 at 400 ug/disc after 18 hrs by disc diffusion method; type: functional, organism-based
Method in brief: (§2)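 Yeasts tested by disc diffusion (CLSI) on RPMI agar with 2% glucose; 9 mm paper discs bearing 400 µg compound from methanol or DMSO solution; inhibition zone diameter read after 18 h at 35 °C.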

Candida albicans [10] = assay: Antifungal activity against Candida albicans ATCC 10231 at 400 ug/disc after 18 hrs by disc diffusion method; type: functional, organism-based; method in brief: as §2
Escherichia coli [11] = assay: Antibacterial activity against Escherichia coli NCTC 8196 at 400 ug/disc after 18 hrs by disc diffusion method; type: functional, organism-based; method in brief: as §1
Pseudomonas aeruginosa [12] = assay: Antibacterial activity against Pseudomonas aeruginosa ATCC 27853 at 400 ug/disc after 18 hrs by disc diffusion method; type: functional, organism-based; method in brief: as §1
Staphylococcus aureus [13] = assay: Antibacterial activity against Staphylococcus aureus NCTC 4163 at 400 ug/disc after 18 hrs by disc diffusion method; type: functional; method in brief: as §1
Candida parapsilosis = assay: Antifungal activity against Candida parapsilosis ATCC 22019 at 400 ug/disc after 18 hrs by disc diffusion method; type: functional, organism-based; method in brief: as §2
Escherichia coli [14] = assay: Antibacterial activity against Escherichia coli ATCC 10538 at 400 ug/disc after 18 hrs by disc diffusion method; type: functional, organism-based; method in brief: as §1
Escherichia coli [15] = assay: Antibacterial activity against Escherichia coli ATCC 25922 at 400 ug/disc after 18 hrs by disc diffusion method; type: functional, organism-based; method in brief: as §1
Micrococcus luteus [16] = assay: Antibacterial activity against Micrococcus luteus ATCC 10240 at 400 ug/disc after 18 hrs by disc diffusion method; type: functional; settings: ATCC 10240, 18 h, read-out: DIZ; method in brief: as §1
Staphylococcus aureus [17] = assay: Antibacterial activity against Staphylococcus aureus ATCC 25923 at 400 ug/disc after 18 hrs by disc diffusion method; type: functional; method in brief: as §1
[18] = Cytotoxicity against human MT4 cells after 96 hrs by MTT assay; type: cell-based
Pseudomonas aeruginosa [19] = assay: Antibacterial activity against Pseudomonas aeruginosa NCTC 6749 at 400 ug/disc after 18 hrs by disc diffusion method; type: functional, organism-based; method in brief: as §1
[20] = test system: Bordetella bronchiseptica; assay: Antibacterial activity against Bordetella bronchiseptica ATCC 4617 at 400 ug/disc after 18 hrs by disc diffusion method; type: functional, organism-based; method in brief: as §1
Pseudomonas aeruginosa [21] = assay: Antibacterial activity against Pseudomonas aeruginosa ATCC 15442 at 400 ug/disc after 18 hrs by disc diffusion method; type: functional, organism-based; method in brief: as §1
[22] = test system: Staphylococcus epidermidis; assay: Antibacterial activity against Staphylococcus epidermidis ATCC 12228 after 18 hrs by twofold serial agar dilution technique; type: functional; settings: ATCC 12228, 18 h
Method in brief: (§3)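 Twofold serial agar dilution on Mueller–Hinton II agar, following CLSI guidelines. Compounds were dissolved in methanol or DMSO and tested at final agar concentrations of 3.125–400 µg/mL. Final inoculum was 10^4 CFU/mL.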

Micrococcus luteus [23] = assay: Antibacterial activity against Micrococcus luteus ATCC 10240 after 18 hrs by twofold serial agar dilution technique; type: functional; settings: ATCC 10240, 18 h
Bacillus subtilis [24] = assay: Antibacterial activity against Bacillus subtilis ATCC 6633 after 18 hrs by twofold serial agar dilution technique; type: functional; settings: ATCC 6633, 18 h
Staphylococcus aureus [25] = assay: Antibacterial activity against Staphylococcus aureus ATCC 25923 after 18 hrs by twofold serial agar dilution technique; type: functional; settings: ATCC 25923, 18 h; method in brief: as §3
Staphylococcus aureus [26] = assay: Antibacterial activity against Staphylococcus aureus NCTC 4163 after 18 hrs by twofold serial agar dilution technique; type: functional; settings: NCTC 4163, 18 h; method in brief: as §3
Staphylococcus aureus [27] = assay: Antibacterial activity against Staphylococcus aureus ATCC 6538 after 18 hrs by twofold serial agar dilution technique; type: functional; settings: ATCC 6538, 18 h; method in brief: as §3
Bacillus cereus [28] = assay: Antibacterial activity against Bacillus cereus ATCC 11778 after 18 hrs by twofold serial agar dilution technique; type: functional; settings: ATCC 11778, 18 h
Micrococcus luteus [29] = assay: Antibacterial activity against Micrococcus luteus ATCC 9341 after 18 hrs by twofold serial agar dilution technique; type: functional; settings: ATCC 9341, 18 h
Staphylococcus aureus [30] = assay: Antibacterial activity against Staphylococcus aureus ATCC 29213 after 18 hrs by twofold serial agar dilution technique; type: functional; settings: ATCC 29213, 18 h; method in brief: as §3
Enterococcus hirae [31] = assay: Antibacterial activity against Enterococcus hirae ATCC 10541 after 18 hrs by twofold serial agar dilution technique; type: functional; settings: ATCC 10541, 18 h
Mus musculus [32] = assay: Toxicity in Albino Swiss mouse assessed as locomotor activity administered at doses equivalent to 0.1 ED50, ip measured after 1 hr for 30 mins; type: organism-based; settings: in vivo
Method in brief: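 Spontaneous locomotor activity of single male Albino Swiss mice in photoresistor actometers (two light beams), beam crossings recorded for 30 min, starting 60 min after i.p. compound in 0.5% methylcellulose.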

Mus musculus [33] = assay: Antinociceptive activity in Albino Swiss mouse administered at doses equivalent to 0.025 to 0.1 ED50, ip; type: functional, organism-based
Mus musculus [34] = assay: Anticonvulsant activity in Albino Swiss mouse assessed as protection against pentylenetetrazole-induced mortality administered at doses equivalent to 0.1 ED50, ip; type: functional, organism-based
Mus musculus [35] = assay: Reduction of body temperature in normothermic Albino Swiss mouse administered at doses equivalent to 0.1 ED50, ip measured in rectum by thermistor thermometer analysis; type: ADME, organism-based; settings: in vivo
Mus musculus [36] = assay: Reduction of 5-hydroxytryptophan-induced head twitch in Albino Swiss mouse administered at doses equivalent to 0.1 ED50, ip; type: functional, organism-based
Mus musculus [37] = assay: Toxicity in Albino Swiss mouse assessed as motor coordination administered at doses equivalent to 0.1 ED50, ip by chimney test; type: organism-based; settings: in vivo
Mus musculus [38] = assay: Toxicity in Albino Swiss mouse assessed as effect on amphetamine-induced hyperactivity administered at doses equivalent to 0.1 ED50, ip; type: organism-based; settings: in vivo
Method in brief: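 Compound i.p. in 0.5% methylcellulose 60 min before test; amphetamine 5 mg/kg s.c. 30 min before test; single mice in photoresistor actometers, light-beam crossings counted for 30 min.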

Mus musculus [39] = assay: Anticonvulsant activity in Albino Swiss mouse assessed as protection against pentylenetetrazole-induced severity of clonic or tonic seizures administered at doses equivalent to 0.1 ED50, ip; type: functional, organism-based
Mus musculus [40] = assay: Toxicity in Albino Swiss mouse assessed as motor coordination administered at doses equivalent to 0.1 ED50, ip by rota rod test; type: organism-based; settings: in vivo

| Structure (SMILES) | zone of inhibition at 400 µg/disc (Bacillus subtilis [1]) | diameter of the inhibition zone (DIZ) [2] | diameter of the inhibition zone (DIZ) (Proteus vulgaris) | diameter of the inhibition zone (DIZ) (Bacillus cereus [4]) | diameter of the inhibition zone (DIZ) (Staphylococcus aureus [5]) | diameter of the inhibition zone (DIZ) (Staphylococcus aureus [6]) | diameter of the inhibition zone (DIZ) (Enterococcus hirae [7]) | EC50 [8] | diameter of the inhibition zone (DIZ) (Candida albicans [9]) | diameter of the inhibition zone (DIZ) (Candida albicans [10]) | diameter of the inhibition zone (DIZ) (Escherichia coli [11]) | diameter of the inhibition zone (DIZ) (Pseudomonas aeruginosa [12]) | diameter of the inhibition zone (DIZ) (Staphylococcus aureus [13]) | diameter of the inhibition zone (DIZ) (Candida parapsilosis) | diameter of the inhibition zone (DIZ) (Escherichia coli [14]) | diameter of the inhibition zone (DIZ) (Escherichia coli [15]) | zone of inhibition at 400 µg/disc (Micrococcus luteus [16]) | diameter of the inhibition zone (DIZ) (Staphylococcus aureus [17]) | CC50 at 96 h [18] | diameter of the inhibition zone (DIZ) (Pseudomonas aeruginosa [19]) | other results |
| --- | --- | --- | --- | --- | --- | --- | --- | --- | --- | --- | --- | --- | --- | --- | --- | --- | --- | --- | --- | --- | --- |
| Cc1ccc(NC(=S)Nc2nc[nH]n2)cc1 | 13 mm | inactive | inactive | inactive | inactive | inactive | inactive | > 50 µM | inactive | inactive | inactive | inactive | inactive | inactive | inactive | inactive | 12 mm | inactive | 59 µM | inactive | diameter of the inhibition zone (DIZ) (Micrococcus luteus [3]): inactive; diameter of the inhibition zone (DIZ) [20]: inactive; diameter of the inhibition zone (DIZ) (Pseudomonas aeruginosa [21]): inactive |
| O=C(O)c1cn(C2CC2)c2cc(N3CCNCC3)c(F)cc2c1=O [CIPROFLOXACIN] |  |  |  |  |  |  |  |  |  |  |  |  |  |  |  |  |  |  |  |  | MIC [22]: 0.5 µg/mL (≈ 1.51 µM); MIC (Micrococcus luteus [23]): 1 µg/mL (≈ 3.02 µM); MIC (Bacillus subtilis [24]): < 0.125 µg/mL; MIC (Staphylococcus aureus [25]): 0.5 µg/mL (≈ 1.51 µM); MIC (Staphylococcus aureus [26]): 0.5 µg/mL (≈ 1.51 µM); MIC (Staphylococcus aureus [27]): 0.5 µg/mL (≈ 1.51 µM); MIC (Bacillus cereus [28]): 0.5 µg/mL (≈ 1.51 µM); MIC (Micrococcus luteus [29]): 2 µg/mL (≈ 6.04 µM); MIC (Staphylococcus aureus [30]): 0.5 µg/mL (≈ 1.51 µM); MIC (Enterococcus hirae [31]): 4 µg/mL (≈ 12.1 µM) |
| S=C(Nc1cccc(Br)c1)Nc1nc[nH]n1 | 16 mm | inactive | inactive | inactive | inactive | inactive | inactive | > 50 µM | inactive | inactive | inactive | inactive | inactive | inactive | inactive | inactive | 14 mm | inactive | 50 µM | inactive | Activity (Mus musculus [32]): Non-toxic; zone of inhibition at 400 µg/disc (Micrococcus luteus [3]; ATCC 9341, 18 h, read-out: DIZ): 15 mm; Activity (Mus musculus [33]): Active; Activity (Mus musculus [34]): inactive; Activity (Mus musculus [35]): Toxic; Activity (Mus musculus [36]): Active; Activity (Mus musculus [37]): Non-toxic; Activity (Mus musculus [38]): Non-toxic; diameter of the inhibition zone (DIZ) [20]: inactive; Activity (Mus musculus [39]): inactive; diameter of the inhibition zone (DIZ) (Pseudomonas aeruginosa [21]): inactive; Activity (Mus musculus [40]): Non-toxic |
| S=C(Nc1ccc(Cl)c(Cl)c1)Nc1nc[nH]n1 |  |  |  |  |  |  |  | > 47 µM |  |  |  |  |  |  |  |  |  |  | 47 µM |  |  |
| O=C(NC(=S)Nc1nc[nH]n1)c1ccccc1 |  |  |  |  |  |  |  | > 100 µM |  |  |  |  |  |  |  |  |  |  | > 100 µM |  |  |
